Reference: PubChem BioAssay
Results filed as inconclusive are left out.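 The calls were made as follows, unless noted: active = viability increase at or above a cutoff of the median across tested compounds plus 3 SD (cut at about 8.5% in these data, passing the limit was not always enough); inconclusive = some gains above the cutoff, reason not given; inactive = the rest.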

Assays:
[1] = S. cerevisiae growth inhibition in permissive medium (OD615), pilot counter-assay for S. cerevisiae lifespan shortening project, permissive growth control (AID 705;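 active = growth inhibition above 25% in both replicates, a cutoff set 3 SD above the mean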); conditions: OD615, 24 h, at 10 µM, hits give high values
Method in brief: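 Test system: Saccharomyces cerevisiae strain carrying genetically modified DeaD replicative-lifespan system; buffer or medium: SC raffinose/galactose permissive medium; dosing: one dose 10 µM, DMSO 0.25% final; times: 24 h exposure, 30 °C; measured by: OD at 615 nm; read-out basis: growth inhibition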

[2] = S. cerevisiae growth inhibition in restrictive medium, OD615, pilot screen, restrictive growth control, yeast lifespan reduction project (AID 706;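 active = growth inhibition above a set limit, 3 SD over mean compound inhibition, in both replicates, cut at about 43% in these data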;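 also: modified DeaD lifespan yeast strain shifted to restrictive glucose medium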); conditions: OD615, 48 h, at 10 µM, hits give high values
Method in brief: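 material = engineered S. cerevisiae DeaD strain | buffer or medium = glucose-based CSMM-D restrictive medium | dosing = one concentration, 10 µM final, 0.25% DMSO | schedule = 4 h pre-growth plus 48 h compound exposure, 30 °C | detection = OD615 absorbance reading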

[3] = doxorubicin toxicity protection in MRP-1 cells – H69AR cells, CellTiter-Glo, duplicate, MRP-1 activator project, pilot screen (AID 807); conditions: H69AR viability with doxorubicin, CellTiter-Glo luminescence; at 10 µM; hits give high values;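 also: compound pretreatment 18-22 h then 72 h combined with doxorubicin; 0% = doxorubicin alone and 100% = vehicle without doxorubicin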
[4] = viability of PTEN-null HCT116 cells – cell-based, HCT116 clonal line, CellTiter-Glo, pilot screen (AID 824;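 active = viability at or below 27.92% in each of two runs, the all-compound median minus 4 SD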;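 also: 0% = 20 µM Hyamine control and 100% = vehicle cell control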); conditions: HCT116 PTEN-deleted viability, 60 h, at 10 µM, hits give low values
[5] = RAM pathway blockade in budding yeast – dse1pr::URA3 reporter, 5-FOA selection, pilot screen (AID 869;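 active = inhibition over a set limit, the all-compound mean plus 3 SD, in both replicate runs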;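 also: 0% = DMSO wells with no growth and 100% = 10 µM 1-NA-PP1 with full growth; RAM network block rescues cells from 5-FOA so hits raise OD615 growth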); conditions: S. cerevisiae dse1pr::URA3 5-FOA growth, OD615, 2 d; at 10 µM; hits give high values; strain carries analog-sensitive mutant Cbk1 kinase
[6] = RAM signaling pathway blockade in yeast – S. cerevisiae, Pdr1DBD-CYC8 efflux-inhibited sensitized strain, primary screen (AID 1298;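 active = RAM network inhibition above 8.4% in each of two replicates, 3 SD over the compound average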;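 also: 0% = DMSO untreated cells without growth and 100% = 10 µM 1-NA-PP1 full growth; higher means more yeast growth rescued from 5-FOA killing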); conditions: S. cerevisiae cbk1-as DSE1-URA3 strain, 5-FOA growth OD615, 2 d; at 50 µM; hits give high values

O=S(=O)(Cc1ccccc1)N1CCc2ccccc2C1
inactive: growth inhibition [1] 2.65% | growth inhibition [2] -4.61% | viability increase [3] -0.66% | viability [4] 95.8% | inhibition [5] 3.92% | RAM network inhibition [6] 6.16%

N#Cc1ccc(Sc2nc3ccccc3[nH]2)cc1C#N
inactive: growth inhibition [1] -7.23% | growth inhibition [2] 4.58% | viability increase [3] -5.02% | viability [4] 89.8% | inhibition [5] 2.44% | RAM network inhibition [6] 1.9%

O=C(C1CC1)N1CCc2cc(Br)cc(S(=O)(=O)NCCN3CCOCC3)c21
inactive: growth inhibition [1] -5.94% | growth inhibition [2] -6.43% | viability increase [3] -2.94% | viability [4] 94.7% | inhibition [5] 1.69% | RAM network inhibition [6] 2.57%

Cc1ccc(S(=O)(=O)c2cccc(S(=O)(=O)N3CCCC3)c2)cc1S(=O)(=O)N1CCCC1
inactive: growth inhibition [1] -2.43% | growth inhibition [2] -5.35% | viability increase [3] -3.64% | viability [4] 44.4% | inhibition [5] 1.4% | RAM network inhibition [6] 2.38%

COC(=O)C1=C(C)NC2=C(C(=O)CC(c3cccs3)C2)C1c1ccsc1 (stereo not drawn)
inactive: growth inhibition [1] -7.01% | growth inhibition [2] 2.53% | viability increase [3] -6.75% | viability [4] 40.1% | inhibition [5] 1.25% | RAM network inhibition [6] 4.86%

COc1ccc(C2CC(=O)C(C=NCCO)=C(O)C2)cc1OC (stereo not drawn)
inactive: growth inhibition [1] -5.79% | growth inhibition [2] 4.22% | viability increase [3] 1.21% | viability [4] 105% | inhibition [5] -0.07% | RAM network inhibition [6] -0.41%

CCn1nc(C(=O)NC2=NCCS2)c2ccccc2c1=O
inactive: growth inhibition [1] 9.05% | growth inhibition [2] -1.14% | viability increase [3] -2.76% | viability [4] 104% | inhibition [5] 1.19% | RAM network inhibition [6] 3.32%

CCN(CC)c1ccc(CNC23CN4CN(CN(C4)C2)C3)cc1
inactive: growth inhibition [1] -8.69% | growth inhibition [2] 2.79% | viability increase [3] -2.2% | viability [4] 94.1% | inhibition [5] 1.72% | RAM network inhibition [6] 2.4%

c1cncc(CNc2nc(N3CCOCC3)nc(N3CCOCC3)n2)c1
inactive: growth inhibition [1] -10.4% | growth inhibition [2] 1.83% | viability increase [3] -2.97% | viability [4] 91.8% | inhibition [5] 1.27% | RAM network inhibition [6] 1.95%

CCNc1nc(Oc2ccc(C(=O)OCC)cc2)nc(SC)n1
inactive: growth inhibition [1] -5.11% | growth inhibition [2] 1.57% | viability increase [3] -1.58% | viability [4] 78.9% | inhibition [5] 2.05% | RAM network inhibition [6] 2.82%

Cc1c(C)[n+](=O)c(-c2ccc(F)cc2)c(C)n1[O-]
inactive: growth inhibition [1] -1.22% | growth inhibition [2] 3.79% | viability increase [3] -3.29% | viability [4] 98.3% | inhibition [5] 0.535% | RAM network inhibition [6] 4.01%

Cc1nnc(NC(=O)CSc2nccn2-c2cccc(C)c2C)s1
inactive: growth inhibition [1] -7.29% | growth inhibition [2] 11.5% | viability increase [3] -5.19% | viability [4] 30.1% | inhibition [5] 0.035% | RAM network inhibition [6] 4.71%

COc1ccc(OC)c(S(=O)(=O)N2CCCCC2C(=O)N2CCN(c3ccccn3)CC2)c1 (stereo not drawn)
inactive: growth inhibition [1] 1.82% | growth inhibition [2] -0.22% | viability increase [3] -4.71% | viability [4] 91.8% | inhibition [5] 1.77% | RAM network inhibition [6] 7.83%

CCOC(=O)c1c(O)c2c(n(Cc3ccco3)c1=O)CCCC2
inactive: growth inhibition [1] -8.59% | growth inhibition [2] 4.38% | viability increase [3] -0.86% | viability [4] 102% | inhibition [5] -0.075% | RAM network inhibition [6] -1.18%

O/N=C1\CCCc2oc3c(c21)CCCC3
inactive: growth inhibition [1] -7.12% | growth inhibition [2] -2.73% | viability increase [3] -1.84% | viability [4] 97.5% | inhibition [5] 2.48% | RAM network inhibition [6] 1.89%

COc1cc2[nH]c(=O)n(CCCC(=O)N3CC=C(c4ccccc4)CC3)c(=O)c2cc1OC
inactive: growth inhibition [1] -11.3% | growth inhibition [2] -6.67% | viability increase [3] -4.59% | viability [4] 80.5% | inhibition [5] 0.355% | RAM network inhibition [6] 1.8%

COc1cc(/C=N/n2cnnc2)ccc1OC(=O)c1cccnc1
inactive: growth inhibition [1] -8.46% | growth inhibition [2] -8.55% | viability increase [3] -2.5% | viability [4] 97.8% | inhibition [5] 0.985% | RAM network inhibition [6] 0.57%

COc1ccc(C2C(C(=O)c3cccs3)=C(O)C(=O)N2c2nncs2)cc1 (stereo not drawn)
inactive: growth inhibition [1] -15.5% | growth inhibition [2] -14.4% | viability increase [3] -1.95% | viability [4] 102% | inhibition [5] 0.41% | RAM network inhibition [6] 2.46%
